{
  "source": "paper PMC9302689",
  "about": "(British Journal of Clinical Pharmacology, 2022)",
  "assay": "Pharmacokinetics, first-in-human single ascending dose study",
  "assay_type": "in vivo",
  "conditions": "n = 8",
  "method_in_brief": "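Healthy men received a single fasted dose of 3–200 mg, with 8 on active drug per cohort. Plasma was sampled pre-dose and at 0.25–36 h. Drug was quantified by validated LC–MS/MS (LLOQ 1.00 ng/mL). Cmax, tmax, t1/2, AUClast and AUC∞ were calculated by noncompartmental analysis using actual elapsed sampling times.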",
  "data": [
    {"compound": "CN1CCC23CCCCC2C1Cc1ccc(C(N)=O)cc13", "note": "(stereo not drawn) [ALKS 7119, (9α, 13α)‐17‐methylmorphinan‐3‐carboxamide]", "values": [
      {"measurement": "AUC infinite/dose", "setting": "3 mg single oral dose", "result": 33.34},
      {"measurement": "AUClast, mean (SD)", "setting": "3 mg single oral dose", "result": "85.88 (25.56) hr*ng/ml"},
      {"measurement": "AUClast, range", "setting": "3 mg single oral dose", "result": "57.37 to 129.02", "unit": "ng·h/mL"},
      {"measurement": "AUC∞, mean (SD)", "setting": "3 mg single oral dose", "result": "100.03 (25.04) hr*ng/ml"},
      {"measurement": "AUC∞, range", "setting": "3 mg single oral dose", "result": "73.65 to 140.04", "unit": "ng·h/mL"},
      {"measurement": "Cmax, mean (SD)", "setting": "3 mg single oral dose", "result": "8.33 (2.78) ng/ml"},
      {"measurement": "Cmax, range", "setting": "3 mg single oral dose", "result": "5.87 to 13.20", "unit": "ng/mL"},
      {"measurement": "Cmax/dose", "setting": "3 mg single oral dose", "result": 2.78},
      {"measurement": "t1/2, mean (SD)", "setting": "3 mg single oral dose", "result": "6.98(1.16) h"},
      {"measurement": "t1/2, range", "setting": "3 mg single oral dose", "result": "5.20 to 8.77", "unit": "h"},
      {"measurement": "tmax, median", "setting": "3 mg single oral dose", "result": 2.02, "unit": "h"},
      {"measurement": "tmax, range", "setting": "3 mg single oral dose", "result": "2.00 to 4.15", "unit": "h"},
      {"measurement": "AUC infinite/dose", "setting": "10 mg single oral dose", "result": 29.54},
      {"measurement": "AUClast, mean (SD)", "setting": "10 mg single oral dose", "result": "272.60 (35.69) hr*ng/ml"},
      {"measurement": "AUClast, range", "setting": "10 mg single oral dose", "result": "198.45 to 321.20", "unit": "ng·h/mL"},
      {"measurement": "AUC∞, mean (SD)", "setting": "10 mg single oral dose", "result": "295.38 (32.29) hr*ng/ml"},
      {"measurement": "AUC∞, range", "setting": "10 mg single oral dose", "result": "233.76 to 338.34", "unit": "ng·h/mL"},
      {"measurement": "Cmax, mean (SD)", "setting": "10 mg single oral dose", "result": "25.33 (3.91) ng/ml"},
      {"measurement": "Cmax, range", "setting": "10 mg single oral dose", "result": "20.40 to 32.30", "unit": "ng/mL"},
      {"measurement": "Cmax/dose", "setting": "10 mg single oral dose", "result": 2.53},
      {"measurement": "t1/2, mean (SD)", "setting": "10 mg single oral dose", "result": "8.51 (0.89) h"},
      {"measurement": "t1/2, range", "setting": "10 mg single oral dose", "result": "7.01 to 9.45", "unit": "h"},
      {"measurement": "tmax, median", "setting": "10 mg single oral dose", "result": 2.00, "unit": "h"},
      {"measurement": "tmax, range", "setting": "10 mg single oral dose", "result": "1.00 to 2.00", "unit": "h"},
      {"measurement": "AUC infinite/dose", "setting": "25 mg single oral dose", "result": 29.25},
      {"measurement": "AUClast, mean (SD)", "setting": "25 mg single oral dose", "result": "703.56 (89.80) hr*ng/ml"},
      {"measurement": "AUClast, range", "setting": "25 mg single oral dose", "result": "608.46 to 864.96", "unit": "ng·h/mL"},
      {"measurement": "AUC∞, mean (SD)", "setting": "25 mg single oral dose", "result": "731.29 (87.27) hr*ng/ml"},
      {"measurement": "AUC∞, range", "setting": "25 mg single oral dose", "result": "640.06 to 883.94", "unit": "ng·h/mL"},
      {"measurement": "Cmax, mean (SD)", "setting": "25 mg single oral dose", "result": "74.51 (16.19) ng/ml"},
      {"measurement": "Cmax, range", "setting": "25 mg single oral dose", "result": "51.00 to 93.00", "unit": "ng/mL"},
      {"measurement": "Cmax/dose", "setting": "25 mg single oral dose", "result": 2.98},
      {"measurement": "t1/2, mean (SD)", "setting": "25 mg single oral dose", "result": "7.81 (0.83) h"},
      {"measurement": "t1/2, range", "setting": "25 mg single oral dose", "result": "6.78 to 9.41", "unit": "h"},
      {"measurement": "tmax, median", "setting": "25 mg single oral dose", "result": 1.00, "unit": "h"},
      {"measurement": "tmax, range", "setting": "25 mg single oral dose", "result": "1.00 to 2.00", "unit": "h"},
      {"measurement": "AUC infinite/dose", "setting": "50 mg single oral dose", "result": 30.94},
      {"measurement": "AUClast, mean (SD)", "setting": "50 mg single oral dose", "result": "1473.57 (203.53) hr*ng/ml"},
      {"measurement": "AUClast, range", "setting": "50 mg single oral dose", "result": "1234.86 to 1780.97", "unit": "ng·h/mL"},
      {"measurement": "AUC∞, mean (SD)", "setting": "50 mg single oral dose", "result": "1547.06 (196.89) hr*ng/ml"},
      {"measurement": "AUC∞, range", "setting": "50 mg single oral dose", "result": "1277.55 to 1828.84", "unit": "ng·h/mL"},
      {"measurement": "Cmax, mean (SD)", "setting": "50 mg single oral dose", "result": "140.00 (32.44) ng/ml"},
      {"measurement": "Cmax, range", "setting": "50 mg single oral dose", "result": "103.00 to 190.00", "unit": "ng/mL"},
      {"measurement": "Cmax/dose", "setting": "50 mg single oral dose", "result": 2.80},
      {"measurement": "t1/2, mean (SD)", "setting": "50 mg single oral dose", "result": "7.81 (0.69) h"},
      {"measurement": "t1/2, range", "setting": "50 mg single oral dose", "result": "6.99 to 8.68", "unit": "h"},
      {"measurement": "tmax, median", "setting": "50 mg single oral dose", "result": 1.53, "unit": "h"},
      {"measurement": "tmax, range", "setting": "50 mg single oral dose", "result": "1.00 to 4.00", "unit": "h"},
      {"measurement": "AUC infinite/dose", "setting": "75 mg single oral dose", "result": 33.98},
      {"measurement": "AUClast, mean (SD)", "setting": "75 mg single oral dose", "result": "2406.33 (373.64) hr*ng/ml"},
      {"measurement": "AUClast, range", "setting": "75 mg single oral dose", "result": "1732.82 to 2969.47", "unit": "ng·h/mL"},
      {"measurement": "AUC∞, mean (SD)", "setting": "75 mg single oral dose", "result": "2548.51 (468.23) hr*ng/ml"},
      {"measurement": "AUC∞, range", "setting": "75 mg single oral dose", "result": "1772.06 to 3367.86", "unit": "ng·h/mL"},
      {"measurement": "Cmax, mean (SD)", "setting": "75 mg single oral dose", "result": "225.50 (40.59) ng/ml"},
      {"measurement": "Cmax, range", "setting": "75 mg single oral dose", "result": "190.00 to 302.00", "unit": "ng/mL"},
      {"measurement": "Cmax/dose", "setting": "75 mg single oral dose", "result": 3.01},
      {"measurement": "t1/2, mean (SD)", "setting": "75 mg single oral dose", "result": "8.42 (1.63) h"},
      {"measurement": "t1/2, range", "setting": "75 mg single oral dose", "result": "6.84 to 12.01", "unit": "h"},
      {"measurement": "tmax, median", "setting": "75 mg single oral dose", "result": 1.50, "unit": "h"},
      {"measurement": "tmax, range", "setting": "75 mg single oral dose", "result": "0.50 to 4.00", "unit": "h"},
      {"measurement": "AUC infinite/dose", "setting": "100 mg single oral dose", "result": 31.36},
      {"measurement": "AUClast, mean (SD)", "setting": "100 mg single oral dose", "result": "3027.23 (600.53) hr*ng/ml"},
      {"measurement": "AUClast, range", "setting": "100 mg single oral dose", "result": "2340.29 to 4326.23", "unit": "ng·h/mL"},
      {"measurement": "AUC∞, mean (SD)", "setting": "100 mg single oral dose", "result": "3136.45 (634.60) hr*ng/ml"},
      {"measurement": "AUC∞, range", "setting": "100 mg single oral dose", "result": "2418.74 to 4525.46", "unit": "ng·h/mL"},
      {"measurement": "Cmax, mean (SD)", "setting": "100 mg single oral dose", "result": "307.63 (75.28) ng/ml"},
      {"measurement": "Cmax, range", "setting": "100 mg single oral dose", "result": "224.00 to 465.00", "unit": "ng/mL"},
      {"measurement": "Cmax/dose", "setting": "100 mg single oral dose", "result": 3.08},
      {"measurement": "t1/2, mean (SD)", "setting": "100 mg single oral dose", "result": "7.63 (0.93) h"},
      {"measurement": "t1/2, range", "setting": "100 mg single oral dose", "result": "6.36 to 8.84", "unit": "h"},
      {"measurement": "tmax, median", "setting": "100 mg single oral dose", "result": 1.50, "unit": "h"},
      {"measurement": "tmax, range", "setting": "100 mg single oral dose", "result": "1.00 to 4.08", "unit": "h"},
      {"measurement": "AUC infinite/dose", "setting": "125 mg single oral dose", "result": 33.50},
      {"measurement": "AUClast, mean (SD)", "setting": "125 mg single oral dose", "result": "4059.17 (809.98) hr*ng/ml"},
      {"measurement": "AUClast, range", "setting": "125 mg single oral dose", "result": "3120.58 to 5579.28", "unit": "ng·h/mL"},
      {"measurement": "AUC∞, mean (SD)", "setting": "125 mg single oral dose", "result": "4187.59 (840.18) hr*ng/ml"},
      {"measurement": "AUC∞, range", "setting": "125 mg single oral dose", "result": "3188.91 to 5732.16", "unit": "ng·h/mL"}
    ]}
  ]
}
